From PubChem
hERG rescue – shields human hERG channel from block by proarrhythmic agents; Q12809; CHO-hERG, FluxOR thallium flux, dofetilide IC70 present; activation (rescue from dofetilide block), less the hit threshold, % at 10 µM; 0.51% of 310,000 active;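 active = activation above the mean of controls blocked by dofetilide plus 5 SD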;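 also: thallium influx through hERG after potassium depolarization seen as dye fluorescence rise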
KCNQ1 act – human KCNQ1 channel potentiation or activation | P51787 | CHO-K1 KCNQ1, thallium flux FluxOR fluorescence; hits give high values | B-score at 10 µM | 0.35% of 310,000 active | AID 2648;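 active = fluorescence ratio B-score, a plate-corrected score, at least three library SD, with initial intensity B-score within 5 SD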
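Schedule – 37 °C overnight plating, 90-min dark dye load, 20-min compound pretreatment · System – stable KCNQ1 CHO-K1 line · Probe or stimulus – thallium- and potassium-containing depolarizing buffer · Measured by – kinetic FluxOR fluorescence, 10 s baseline plus 110 s post-stimulus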
KCNK9 inh – inhibitors of human KCNK9 two-pore domain potassium channel. Q9NPC2. HEK293 KCNK9, FluxOR thallium flux fluorescence; hits give low values. B-score at 10 µM. 1.2% of 310,000 active;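 active = ratio B-score over 3 SD below the library mean, with starting fluorescence within 5 SD of its mean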;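 also: negative B-score means less thallium flux so channel inhibition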
KCNQ1 inh – blocks the human KCNQ1 potassium channel; P51787; CHO-K1 KCNQ1, FluxOR thallium flux fluorescence; hits give high values; B-score at 10 µM; 1.3% of 310,000 active;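 active = compounds whose thallium flux B-score, printed positive for inhibition, exceeds three library SD while starting fluorescence stays within three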;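 also: channel opened by potassium depolarization with thallium stimulus after 20 min compound exposure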
KCC2 mod – KCC2 (human) Cl- transport modulation; Q9H2X9; KCC2 cells, thallium flux FluoZin-2 fluorescence; B-score of Tl+ flux slope (higher = more flux/activation; lower = inhibition) at 10 µM; 2.2% of 190,000 active; AID 1456;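 active = thallium flux slope and its plate-corrected score both differing from the plate sample mean at a set confidence after two filtering rounds, in either direction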;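 also: slope of fluorescence scaled to starting intensity during 10 to 20 s after thallium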
KCNK3 block – human KCNK3 channel inhibition, primary screen; O14649; 0.84% of 340,000 active; B-score at 10 µM; CHO-KCNK3 thallium flux, FluxOR fluorescence; hits give low values;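 active = B-score under library mean minus 4 SD, starting fluorescence ratio at most library mean plus 5 SD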;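 also: more negative B-score means stronger inhibition of thallium flux through KCNK3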
Target sequence (O14649 whole entry, looked up): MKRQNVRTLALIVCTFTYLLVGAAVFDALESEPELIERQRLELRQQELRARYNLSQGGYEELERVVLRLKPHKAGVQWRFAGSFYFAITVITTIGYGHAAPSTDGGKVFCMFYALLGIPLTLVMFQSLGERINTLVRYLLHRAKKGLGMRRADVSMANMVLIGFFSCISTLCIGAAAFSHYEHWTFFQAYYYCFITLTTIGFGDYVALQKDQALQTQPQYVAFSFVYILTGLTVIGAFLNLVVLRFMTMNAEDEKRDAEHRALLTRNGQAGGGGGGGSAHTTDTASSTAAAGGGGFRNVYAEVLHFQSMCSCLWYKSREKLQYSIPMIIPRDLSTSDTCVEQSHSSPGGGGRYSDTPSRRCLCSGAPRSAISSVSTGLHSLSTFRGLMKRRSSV
KCNK9 block conf – human KCNK9 inhibitor confirmation; shares compounds with KCNK9 inh; 43% of 4,900 active; HEK293 KCNK9 cells, FluxOR thallium flux fluorescence; inhibition, % at 10 µM; AID 492992;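 active = thallium signal inhibited by more than 5 SD of the compound-free buffer control wells, on both duplicate plates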;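 also: 0% = assay buffer control wells without compound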
Kir2-1 spec – tests whether KCNK9 modulators also affect mouse Kir2.1. Kir2.1 cells, FluxOR thallium flux fluorescence. shares compounds with KCNK9 inh. inhibition, % at 10 µM. 4% of 4,900 active;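 active = thallium signal drop more than 5 SD beyond the mean of the no-compound control wells, seen in both duplicate plates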;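 also: signal is fluorescence rise after thallium addition divided by baseline fluorescence; plate controls were assay buffer only for no effect and full block by chlorpromazine control for full effect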
HEK293 Tl ctr – non-induced cell nonspecific activity of KCNK9 modulators. non-induced KCNK9-HEK293, FluxOR thallium flux. AID 492997. 40% of 4,900 active. inhibition, % at 10 µM. shares compounds with KCNK9 inh;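 active = thallium signal drop beyond 5 SD of the untreated control mean, on both duplicate plates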;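 also: plate controls were buffer only IC0 wells for no effect and SID17386958 at its maximal inhibitory level for full effect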
Active calls of the source: *; i = inactive; · = not tested or not shown. In the library only some 4.1% were active in any assay of this set; here they are far more common.

SMILES	hERG rescue	KCNQ1 act	KCNK9 inh	KCNQ1 inh	KCC2 mod	KCNK3 block	KCNK9 block conf	Kir2-1 spec	HEK293 Tl ctr
N#CCc1ccc(NC(=O)Nc2cccc3ccccc23)cc1	-4	i	i	i	·	i	·	·	·
CCOc1ccccc1-c1cc(C(=O)N/N=C/c2cccnc2)c2ccccc2n1	-6	i	i	i	·	i	·	·	·
Cc1nn(CC(=O)N2CCOCC2)c(=O)c2nn(-c3ccccc3)c(C)c12	-1	i	i	i	·	i	·	·	·
Cc1oc(-c2cccc(Cl)c2)nc1CN1CCCC(C(=O)NCc2ccco2)C1 (stereo not drawn)	-17	i	i	i	·	i	·	·	·
O=C(NCCCO)C(=O)NCC1OCCCN1S(=O)(=O)c1cccs1 (stereo not drawn)	-6	i	i	i	·	i	·	·	·
CCOc1ccc(NC(=O)CSc2nnc(C)n2CC)cc1	-8	i	i	i	·	i	·	·	·
CCOCCn1c(CN2CCN(CCO)CC2)nc2c1c(=O)n(C)c(=O)n2C	-9	i	i	i	·	i	·	·	·
Cc1ccc(C(=O)N2CCc3ccccc32)o1	-16	i	i	i	-2.1	i	·	·	·
O=C(c1ccc(F)c(S(=O)(=O)N2CCOCC2)c1)N1CCc2ccccc21	-6	i	i	i	·	i	i	i	i
O=C(CCS(=O)(=O)Cc1ccccc1)N1CCc2ccccc2C1	-8	i	i	i	-0.39	i	i	i	i
Brc1ccc(OCc2nnc(SCC3CCCCC3)o2)cc1	-9	i	-8.8*	i	-0.044	i	26%*	i	36%*
CCOC(=O)c1c(NC(=O)CSc2nnc(-c3ccc(Cl)cc3)o2)sc2c1CCC2	-11	i	i	i	·	i	i	i	i
O=C(CC(NC(=O)c1ccccc1Cl)c1ccccc1)Nc1ccc2c(c1)OCO2 (stereo not drawn)	-12	i	i	i	-0.15	i	·	·	·
COc1ccc(C(=O)N=C2SC3CS(=O)(=O)CC3N2Cc2ccccc2)cc1OC (stereo not drawn)	-5	i	i	i	·	i	·	·	·
O=C(Nc1ccc2c(c1)OCCO2)C1CCN(C(=O)c2ccc([N+](=O)[O-])cc2)CC1	-11	i	i	i	0.6	i	·	·	·
CN(C)S(=O)(=O)c1ccc(N2CCCC2)c(C(=O)NC2CCCCC2)c1	-13	i	i	i	·	i	i	i	i
Cc1ccc(C(=O)Nc2ccccc2C(=O)NCc2ccco2)cc1S(=O)(=O)N1CCCCC1	-30	i	i	i	1.5	i	i	i	i
Cc1[nH][nH]c(=O)c1C(c1c(C)[nH][nH]c1=O)c1cn(Cc2ccccc2Cl)c2ccccc12	-14	i	i	i	-0.97	i	i	i	i
CC(=O)Oc1ccc(-c2cccc(C(=O)NCCCO)c2)cc1	-3	i	i	i	-0.77	i	·	·	·
COc1ccc(-c2ccc(=O)n(Cc3cccc([N+](=O)[O-])c3)n2)cc1	-15	i	i	i	-1	i	·	·	·
Cc1cc(C(=O)CSc2ccc(F)cc2)cc(C)c1OC(=S)N(C)C	-9	i	i	i	-0.82	i	i	i	32%*
O=c1oc2ccccc2c(O)c1Cc1cc(Cl)c2cccnc2c1O	-5	i	i	i	2.8	i	i	i	i
CC(C)Cn1cnc2c(c(-c3ccccc3)c(-c3ccccc3)n2Cc2ccco2)c1=N	-20	i	-9.9*	9*	·	i	68%*	56%*	28%*
COc1ccc(S(=O)(=O)N(C)C)cc1NCC(=O)Nc1ccc(F)cc1F	-6	i	i	i	0.24	i	·	·	·
CC(C)(C)NC(=O)Cn1nc(C(F)(F)F)c2c1CCCC2	-5	i	i	i	-0.0072	i	i	i	i
SMILES	hERG rescue	KCNQ1 act	KCNK9 inh	KCNQ1 inh	KCC2 mod	KCNK3 block	KCNK9 block conf	Kir2-1 spec	HEK293 Tl ctr
CCOC(=O)C(NC(=O)c1ccccc1Cl)(Nc1ccc(C(F)(F)F)cc1)C(F)(F)F (stereo not drawn)	-7	i	-12*	i	-0.47	i	66%*	i	42%*
CC/C(C)=N\Nc1nc(-c2cc3cc(OC)ccc3oc2=O)cs1	-9	i	i	i	0.59	i	i	i	i
Cc1cccc(NC(=O)c2ccc(COc3ccc(Cl)cc3Cl)o2)n1	-4	i	i	i	·	i	i	i	i
Cn1c(NCc2ccccc2Cl)nc2ccccc21	-9	i	i	i	·	i	·	·	·
Cc1cccc(-c2noc(CN(C(=O)C(c3ccccc3)c3ccccc3)C(C)C)n2)c1	-9	i	-17*	6*	-3.2	-12*	54%*	i	i
CCNC(=O)N(CC)C[C@H]1N[C@@](Cc2ccccc2)(C(=O)OC)[C@H]2C(=O)N(Cc3ccccc3)C(=O)[C@@H]12	·	·	·	·	·	i	·	·	·
CCn1ccnc1CN(C)Cc1cn[nH]c1-c1ccc(F)cc1F	-3	i	i	i	1.1	i	·	·	·
O=S(=O)(c1ccccc1)N(CC(O)Cn1c2ccccc2c2ccccc21)c1ccccc1 (stereo not drawn)	-13	i	-11*	i	0.03	i	40%*	i	25%*
O=C(Nc1cccc(C(F)(F)F)c1)C1(c2ccccc2)CC1	-11	i	-12*	i	0.021	i	53%*	i	37%*
CCc1ccc(NC(=S)N(CCN2CCCCC2)Cc2ccco2)cc1	-12	i	-8.8*	i	0.098	i	41%*	i	40%*
Cc1cccc(C)c1NC(=O)CN1C(=O)S/C(=C\c2cccn2-c2cccc(C(=O)O)c2)C1=O	-10	i	i	i	·	i	·	·	·
CC1(c2ccc(OCC#N)cc2)C=C(c2ccc(OCC#N)cc2)n2nc(C(F)(F)F)nc2N1 (stereo not drawn)	-7	i	-9.2*	i	0.32	i	43%*	i	44%*
CCN(CC)S(=O)(=O)c1cnccc1N1CCN(c2cccc(Cl)c2)CC1	-1	i	-9.8*	i	0.007	i	36%*	i	27%*
